Test results as given in ChEMBL document CHEMBL1153046, “Synthesis and antitumor activity of substituted triazolo[4,3-a]pyrimidin-6-sulfonamide with an incorporated thiazolidinone moiety” (2009).

Columns and labels:
Assay type in all cases: functional
[1] = tested on: K562; test: Growth inhibition of human K562 cells after 48 hrs by sulforhodamine B assay; conditions: K562, 48 h
Procedure, shortened: (§1)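 NCI 60-cell-line panel. Cells are grown in RPMI1640 with 5% fetal calf serum and 2 mM L-glutamine, seeded at a density set by growth characteristics, and preincubated 24 h. Compound is tested at a minimum of five concentrations at 10-fold dilution, with 48 h continuous exposure. Viability is read by sulforhodamine B protein assay. GI50, TGI and LC50 come from dose-response curves.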

[2] = tested on: MOLT-4; test: Growth inhibition of human MOLT4 cells after 48 hrs by sulforhodamine B assay; conditions: MOLT-4, 48 h; procedure, shortened: as §1
[3] = Growth inhibition of human […] cells after 48 hrs by sulforhodamine B assay; procedure, shortened: as §1
[4] = tested on: SR; test: Growth inhibition of human SR cells after 48 hrs by sulforhodamine B assay
Procedure, shortened: (§2)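 NCI 60-cell-line panel (nine cancer types), with cells grown in RPMI1640 plus 5% fetal calf serum and 2 mM L-glutamine. Cells are seeded at a density that depends on the line and preincubated 24 h. Compounds are then applied at a minimum of five 10-fold dilutions over a 5-log range with 48 h continuous exposure. Viability is read by SRB protein assay, and GI50 is derived from dose-response curves in units of 10^-5 M.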

[5] = tested on: HOP-62; test: Growth inhibition of human HOP62 cells after 48 hrs by sulforhodamine B assay; conditions: HOP-62, 48 h; procedure, shortened: as §1
[6] = tested on: NCI-H226; test: Growth inhibition of human NCI-H226 cells after 48 hrs by sulforhodamine B assay; conditions: NCI-H226, 48 h; procedure, shortened: as §1
[7] = tested on: NCI-H23; test: Growth inhibition of human NCI-H23 cells after 48 hrs by sulforhodamine B assay; conditions: NCI-H23, 48 h; procedure, shortened: as §1
[8] = tested on: NCI-H460; test: Growth inhibition of human NCI-H460 cells after 48 hrs by sulforhodamine B assay; conditions: NCI-H460, 48 h; procedure, shortened: as §1
[9] = tested on: NCI-H522; test: Growth inhibition of human NCI-H522 cells after 48 hrs by sulforhodamine B assay; conditions: NCI-H522, 48 h; procedure, shortened: as §1
[10] = tested on: HCC 2998; test: Growth inhibition of human HCC2998 cells after 48 hrs by sulforhodamine B assay; conditions: HCC 2998, 48 h; procedure, shortened: as §1
[11] = tested on: HCT-15; test: Growth inhibition of human HCT15 cells after 48 hrs by sulforhodamine B assay; conditions: HCT-15, 48 h; procedure, shortened: as §1
[12] = tested on: HT-29; test: Growth inhibition of human HT-29 cells after 48 hrs by sulforhodamine B assay; conditions: HT-29, 48 h; procedure, shortened: as §1
[13] = tested on: KM12; test: Growth inhibition of human KM12 cells after 48 hrs by sulforhodamine B assay; conditions: KM12, 48 h; procedure, shortened: as §1
[14] = tested on: SW-620; test: Growth inhibition of human SW620 cells after 48 hrs by sulforhodamine B assay; conditions: SW-620, 48 h; procedure, shortened: as §2
[15] = tested on: SF-295; test: Growth inhibition of human SF295 cells after 48 hrs by sulforhodamine B assay; conditions: SF-295, 48 h; procedure, shortened: as §1
[16] = tested on: U-251; test: Growth inhibition of human U251 cells after 48 hrs by sulforhodamine B assay; conditions: U-251, 48 h; procedure, shortened: as §2
[17] = tested on: LOX IMVI; test: Growth inhibition of human LOXIMVI cells after 48 hrs by sulforhodamine B assay; procedure, shortened: as §1
[18] = tested on: SK-MEL-28; test: Growth inhibition of human SK-MEL-28 cells after 48 hrs by sulforhodamine B assay; conditions: SK-MEL-28, 48 h; procedure, shortened: as §1
[19] = tested on: SK-MEL-5; test: Growth inhibition of human SK-MEL-5 cells after 48 hrs by sulforhodamine B assay; conditions: SK-MEL-5, 48 h; procedure, shortened: as §1
[20] = tested on: UACC-257; test: Growth inhibition of human UACC257 cells after 48 hrs by sulforhodamine B assay; conditions: UACC-257, 48 h; procedure, shortened: as §2
[21] = tested on: UACC-62; test: Growth inhibition of human UACC62 cells after 48 hrs by sulforhodamine B assay; conditions: UACC-62, 48 h; procedure, shortened: as §2
[22] = tested on: OVCAR-3; test: Growth inhibition of human OVCAR-3 cells after 48 hrs by sulforhodamine B assay; conditions: OVCAR-3, 48 h; procedure, shortened: as §1
[23] = tested on: OVCAR-8; test: Growth inhibition of human OVCAR8 cells after 48 hrs by sulforhodamine B assay; conditions: OVCAR-8, 48 h; procedure, shortened: as §1
[24] = tested on: 786-0; test: Growth inhibition of human 786-0 cells after 48 hrs by sulforhodamine B assay; conditions: 786-0, 48 h; procedure, shortened: as §1
[25] = tested on: CAKI-1; test: Growth inhibition of human Caki1 cells after 48 hrs by sulforhodamine B assay; conditions: CAKI-1, 48 h; procedure, shortened: as §1
[26] = tested on: NCI-H460; test: Antiproliferative activity against human NCI-H460 cells assessed as cell growth at 100 uM after 48 hrs by alamar blue assay; conditions: NCI-H460, 48 h, read-out: Activity
Procedure, shortened: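 NCI three-cell-line primary screen. Cells are seeded and preincubated in microtiter plates. Compound is added at a single 10^-4 M concentration and cultures are incubated 48 h. The end-point is read with alamar blue. Results are given as percent growth relative to untreated control cells.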

[27] = tested on: CCRF-CEM; test: Growth inhibition of human CCRF-CEM cells after 48 hrs by sulforhodamine B assay; procedure, shortened: as §1
[28] = tested on: UO-31; test: Growth inhibition of human UO31 cells after 48 hrs by sulforhodamine B assay; conditions: UO-31, 48 h; procedure, shortened: as §2
[29] = tested on: MCF7; test: Growth inhibition of human MCF7 cells after 48 hrs by sulforhodamine B assay; conditions: MCF7, 48 h; procedure, shortened: as §1
[30] = tested on: MDA-MB-231; test: Growth inhibition of human MDA-MB-231 cells after 48 hrs by sulforhodamine B assay; conditions: MDA-MB-231, 48 h; procedure, shortened: as §1
[31] = Growth inhibition of human Hs 578T cells after 48 hrs by sulforhodamine B assay; procedure, shortened: as §1
[32] = read-out: LC50 (the source's name)

COc1ccc(/C=N/c2nc3[nH]nc(C)n3c(=O)c2S(=O)(=O)NN2C(=O)C(CN3CCN(C)CC3)SC2c2ccc(OC)cc2)cc1 (stereo unspecified)
GI50 [1]: 13 µM | LC50 [1]: 63.3 µM | TGI [1]: 28.7 µM | GI50 [2]: 17.8 µM | TGI [2]: 58.9 µM | CC50 [2, 32]: > 100 µM | GI50 [3]: 14.1 µM | TGI [3]: 39 µM | CC50 [3, 32]: > 100 µM | GI50 [4]: 7.72 µM | LC50 (concentration killing 50% of cells) [4]: 84.9 µM | TGI [4]: 27.5 µM | GI50 [5]: 20.2 µM | LC50 [5]: 82.6 µM | TGI [5]: 40.9 µM | GI50 [6]: 12.4 µM | LC50 (concentration killing 50% of cells) [6]: 75.7 µM | TGI [6]: 30.6 µM | GI50 [7]: 20.5 µM | TGI [7]: 48.1 µM | GI50 [8]: 16.4 µM | TGI [8]: 46.7 µM | GI50 [9]: 21.9 µM | TGI [9]: 47.7 µM | GI50 [10]: 8.59 µM | LC50 [10]: 71.9 µM | TGI [10]: 22.5 µM | GI50 [11]: 17.2 µM | TGI [11]: 70.8 µM | GI50 [12]: 34.7 µM | GI50 [13]: 24.8 µM | GI50 [14]: 30.4 µM | GI50 [15]: 16.8 µM | LC50 (concentration killing 50% of cells) [15]: 76.8 µM | TGI [15]: 35.9 µM | GI50 [16]: 17.6 µM | LC50 [16]: > 100 µM | TGI [16]: 45.2 µM | GI50 [17]: 7.4 µM | TGI [17]: > 100 µM | GI50 [18]: 30.3 µM | TGI [18]: 78.2 µM | GI50 [19]: 19.3 µM | TGI [19]: 39 µM | CC50 [19, 32]: 78.5 µM | GI50 [20]: 21.6 µM | LC50 [20]: 92.3 µM | TGI [20]: 44.7 µM | GI50 [21]: 18.9 µM | TGI [21]: 38.4 µM | CC50 [21, 32]: 77.8 µM | GI50 [22]: 21.5 µM | LC50 (concentration killing 50% of cells) [22]: 75.3 µM | TGI [22]: 40.2 µM | GI50 [23]: 7.82 µM | TGI [23]: 47.2 µM | GI50 [24]: 16.2 µM | TGI [24]: 31.2 µM | CC50 [24, 32]: 59.9 µM | GI50 [25]: 20.9 µM | LC50 (50% lethal concentration) [25]: 77.8 µM | TGI [25]: 40.3 µM | growth at 100 µM [26]: 0% | GI50 [27]: 17.2 µM | TGI [27]: 49.2 µM | GI50 [28]: 20.6 µM | LC50 [28]: 70.5 µM | TGI [28]: 38.1 µM | GI50 [29]: 15.3 µM | TGI [29]: 47.8 µM | GI50 [30]: 12.2 µM | LC50 (50% lethal concentration) [30]: 88.6 µM | TGI [30]: 32.9 µM | GI50 [31]: 13 µM | LC50 (concentration killing 50% of cells) [31]: 88.7 µM | TGI [31]: 34 µM
